Assay outcomes (PubChem BioAssay)
This is a sample that favours compounds with a hit; in the whole collection about 1.1% have one here.
CaV13 FRET inh: Disruptors of the CACNA1D IQ motif to Ca2+-dependent inactivation inhibitor domain association, primary screening, Förster resonance energy transfer in intact living … | hit rate 0.098% among 340,000 | HEK cells, CFP/YFP FRET ICDI-IQ, plate reader, 10 min; percent FRET-ratio fall versus neutral wells | inhibition, % at 12.3 µM;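 active = mean replicate inhibition of at least 30% and at least 1% of replicates passing that level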;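 also: 0% = median of the neutral control wells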
aDG glyco act: alpha-DG glycosylation activation; hit rate 0.22% among 360,000; activation, % at 10 µM; Pro5-aDG cells, alpha-DG glycosylation AlphaScreen (IIH6); 0% Pro5, 100% B10-LARGE cell signal;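 active = activation of at least 8% versus controls, or a plate z-score of at least 8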;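 also: Pro5 are CHO cells carrying HIG-tagged alpha-DG that lacks glycosylation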
GRK2 aptamer HTS: inhibitors of human GRK2 displacing RNA aptamer | P25098 | bead flow cytometry, FAM-aptamer displacement from GRK2 | inhibition of aptamer binding, % at 10 µM | hit rate 0.59% among 330,000 | AID 488847;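 active = inhibition of aptamer binding above 40%, roughly 3 SD of noise, on plates passing a quality check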;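 also: median bead fluorescence of bound FAM aptamer so fluorescent compounds give negative values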
proCasp3 act: activates human procaspase-3 | recombinant procaspase-3 D3A, Ac-DEVD-pNA absorbance 405 nm | activation, % at 8.5 µM | hit rate 0.11% among 330,000;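 active = activation above the mean of all tested compounds plus 3 SD, cut at about 21% in these data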;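 also: 0% = DMSO alone and 100% = DMSO wells spiked with extra 5 µM PC-3 D3A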
Target sequence (P42574 whole entry D9A/D28A/D175A): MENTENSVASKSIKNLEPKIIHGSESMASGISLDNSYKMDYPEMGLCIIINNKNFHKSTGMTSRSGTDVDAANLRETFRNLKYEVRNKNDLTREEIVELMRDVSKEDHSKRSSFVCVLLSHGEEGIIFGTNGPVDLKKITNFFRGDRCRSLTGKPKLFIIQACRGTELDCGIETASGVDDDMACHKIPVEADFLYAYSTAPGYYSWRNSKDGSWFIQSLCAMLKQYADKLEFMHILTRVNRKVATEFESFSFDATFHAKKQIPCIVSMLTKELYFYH
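Assay system: Procaspase-3 D3A mutant, all three cleavage aspartates alanine. Buffer or medium: Zinc-free HEPES saline buffer with Triton X-100. Times: 1 h compound preincubation, 2 h substrate hydrolysis at 25 °C. Measured by: 405 nm absorbance of p-nitroaniline, reads at 0 and 120 min. Read-out basis: percent activation relative to control range. Replicates: singlicate.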
T cell modulator: T cell immune modulators affecting CD8 T cell-vesicle binding; response (vesicle binding), % at 7 µM; AID 2052; 2C CD8+ T cell-vesicle binding, flow cytometry; stronger effect = lower value; hit rate 0.068% among 330,000;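 active = response, share of CD8 T cells binding vesicles, and their 90th percentile fluorescence all below set limits, cut at about 80% in these data, passing the limit was not always enough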;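 also: values below 100% mean blocked vesicle binding to the CD8+ T cells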
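Read-out – percent CD8+ FL2 mean versus row control · System – murine 2C transgenic CD8+ T lymphocytes · Times – 1.5 h cell–vesicle binding at 37 °C, then 20 min icy labelling · Control set – naked vesicles low, QL9 vesicles with vehicle high · Detection – cytometric PE anti-B7-1 and Alexa647 anti-CD8 signals after 1% paraformaldehyde fixation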
procasp7 counter: counter-screen: procaspase-7 (human) activation. hit rate 0.093% among 330,000. recombinant procaspase-7, Ac-DEVD-pNA absorbance 405 nm; D23A/D198A/D206A triple mutant, cannot self-cleave; scale: DMSO 0, 5 µM enzyme 100. P55210. activation, % at 8.5 µM;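 active = percent activation above the screen-wide mean plus 3 SD, cut at about 25% in these data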
Target sequence (P55210 whole entry D23A/D198A/D206A): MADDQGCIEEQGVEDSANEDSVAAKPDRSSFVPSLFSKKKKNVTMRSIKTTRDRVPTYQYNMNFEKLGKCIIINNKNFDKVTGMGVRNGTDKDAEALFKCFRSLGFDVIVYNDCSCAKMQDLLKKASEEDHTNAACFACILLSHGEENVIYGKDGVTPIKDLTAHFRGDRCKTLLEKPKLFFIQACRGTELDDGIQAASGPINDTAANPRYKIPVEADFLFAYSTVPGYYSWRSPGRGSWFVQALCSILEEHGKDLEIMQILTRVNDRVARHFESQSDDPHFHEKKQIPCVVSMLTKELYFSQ
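System: Procaspase-7 triple mutant (PC-7 D3A); measure: % activation from two-timepoint absorbance difference, scaled to controls; times: 1 h compound preincubation, 2 h substrate cleavage, 25 °C; also added: Ac-DEVD-pNA substrate, 400 µM as added; measured by: Epi-absorbance of released pNA at 405 nm, two timepoints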
GRK2 CP1: confirmation of human GRK2 inhibitors displacing RNA aptamer | hit rate 4% among 2,000 | bead-bound GRK2, FAM-aptamer displacement, flow cytometry | shares compounds with GRK2 aptamer HTS | aptamer displacement, % at 10 µM;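 active = aptamer displacement above 40%, near three times the noise of non-fluorescent compounds, on plates passing quality checks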;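 also: negative values mostly reflect intrinsic compound fluorescence rather than true enhancement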
FAM quench CP1: counter-screen for GRK2 aptamer inhibitors: fluorescent aptamer quenchers; Carboxyfluorescein RNA aptamer on beads, flow cytometry quenching; stronger effect = lower value; shares compounds with GRK2 aptamer HTS; 2,000 tested, under 10 active; AID 504580; fluorescence response (% of DMSO), % at 10 µM;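 active = compounds that quench the bead-bound fluorescent RNA probe, cutting fluorescence to under half of the solvent control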;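 also: counterscreen run without GRK2 so only probe quenching by compound is measured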
GRK2 CP2: human GRK2 inhibition confirmation, cherry pick 2; 360 tested, under 10 active; inhibition of aptamer binding, % at 10 µM; shares compounds with GRK2 aptamer HTS; AID 504782; bead-bound GRK2, FAM-aptamer displacement, flow cytometry;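 active = inhibition of aptamer binding above 40%, about triple the noise seen with nonglowing compounds, on plates passing quality control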;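 also: negative values mostly come from compounds that fluoresce themselves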
FAM quench CP2: quenches fluorescent RNA aptamer, GRK2 hit artifact. shares compounds with GRK2 aptamer HTS. carboxyfluorescein RNA aptamer beads, flow cytometry quenching; stronger effect = lower value. fluorescence response vs DMSO, % at 10 µM. 360 tested, under 10 active;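 active = response vs DMSO under 50%, meaning signal dropped by over half, treated as fluorescence quencher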;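 also: labelled aptamer on streptavidin beads without GRK2 as a quench counter-screen; 100% = bead fluorescence of DMSO wells and lower means quenching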
An asterisk follows results filed as active; i = inactive; nt = no result given.

SMILES	CaV13 FRET inh	aDG glyco act	GRK2 aptamer HTS	proCasp3 act	T cell modulator	procasp7 counter	GRK2 CP1	FAM quench CP1	others
COC(=O)C1CC(=O)N(c2ccc(C)cc2)C1 (stereo not drawn)	-17.6	-0.5	94.0*	1.7	395.2	11.5	1.4	98.0
Cc1cc(=O)[nH]c(SCCCOc2ccc(F)cc2)n1	-3.9	-0.2	0.0	1.1	396.1	4.5	nt	nt
NS(=O)(=O)c1cccc(C(=O)NC2CCSc3ccccc32)c1 (stereo not drawn)	-2.9	0.1	0.0	-5.5	248.1	-5.1	nt	nt
CC(=O)Oc1ccc2ccc(=O)oc2c1	nt	0.2	80.0*	-38.4	239.0	-0.8	-1.5	99.5
Cc1ccc(SCC(=O)NCCC2=CCCCC2)cc1	-4.9	-0.2	45.0*	9.5	259.1	8.8	-0.7	95.8
CC(=O)Nc1ccc2nc3c(=O)n(C)c(=O)n(C)c3nc2c1	-5.8	-0.1	42.0*	-6.4	109.0	0.0	19.7	78.3
CCCCn1c(/C=C/c2ccco2)nc2ccccc21	-3.2	0.6	0.0	-1.7	480.4	-6.5	nt	nt
COc1cc(C)c2c(c1C=O)Oc1c(c(C)c(O)c3c1C(O)OC3=O)OC2=O (stereo not drawn)	nt	-0.1	66.0*	-12.8	208.5	-12.8	14.1	92.3
COC(=O)C1=C(C)N(C)C(=NCC2CC2)NC1c1cccc(Cl)c1 (stereo not drawn)	-4.6	nt	nt	nt	nt	nt	nt	nt
CC(C)Cc1nc2oc3c(=O)[nH]cnc3c2c2c1CCC2	nt	-0.1	93.0*	5.7	492.3	-5.0	0.6	100.1
Cc1cccc(C(=O)n2c(=S)nc3ccccn32)c1	nt	0.0	49.0*	-3.9	182.3	-20.3	-14.6	97.2
Cc1ccc(NC(=O)CN2C(=O)S/C(=C\c3cccn3-c3cccc(C(=O)O)c3)C2=O)cc1C	-30.7	0.2	3.0	1.2	238.8	5.3	nt	nt
Cc1nc2ccccc2c(=O)n1/N=C/c1ccncc1	-4.0	-0.4	83.0*	-4.7	394.5	-5.7	-2.9	102.3
CCN(CC(=O)NCc1cccs1)C(=O)c1cccc(S(=O)(=O)NC)c1	-3.5	0.0	48.0*	-13.5	395.9	11.8	-3.3	96.5
O=C(NC1CCCCC1)C(c1ccc2ncccc2c1)N(Cc1ccc(F)cc1)C(=O)c1ccc2c(c1)OCCO2 (stereo not drawn)	-9.8	0.7	48.0*	-1.7	227.6	-9.6	1.6	99.9
O=C(OCC(=O)N1CCN(C(=O)c2ccco2)CC1)c1ccccc1	-2.2	1.6	78.0*	1.7	337.6	12.1	-3.4	110.7
COCc1cc(N2CCN(C(=O)OC(C)(C)C)C[C@@H]2C)ccc1N1CC[C@H](O)C1	-8.7	nt	nt	nt	nt	nt	nt	nt
C=CCC[C@@H](Cc1ccc(F)cc1)C(=O)OC[C@@H](NC(=O)[C@@H](CC=C)CC(=O)N[C@@H](CO)Cc1ccccc1)C(C)(C)C	-4.3	0.5	1.0	0.8	197.9	2.5	nt	nt
CSc1ccc(S(=O)(=O)NCc2ccc(C)cc2)cc1	-7.4	0.3	71.0*	5.0	453.2	7.8	-0.1	101.5
O=S(=O)(c1ccc(C(F)(F)F)cc1)N1CCCc2nc(-c3ccc(F)cc3)ccc21	-10.6	nt	nt	nt	nt	nt	nt	nt
O=C(NCc1ccncc1)c1cccc(Cn2cc(Br)cn2)c1	-1.4	0.4	0.0	2.9	237.0	12.5	4.2	97.5
CCc1nonc1NC(=O)COc1ccc(Cl)c(C)c1	-8.2	-0.2	6.0	4.7	449.6	-6.2	nt	nt
CC(C)N1C(=O)C(=O)N(CC(=O)N2c3ccccc3CC2C)C1=O (stereo not drawn)	-9.3	-0.1	nt	nt	nt	nt	nt	nt
CCn1c(SCC(=O)OC)nc2sc3c(c2c1=O)CCC3	-7.9	0.2	9.0	7.1	296.7	-9.4	nt	nt	GRK2 CP2=14.3;FAM quench CP2=100.0
O=C(O)CC/C(=N/NC(=O)CNC(=O)C(c1ccccc1)c1ccccc1)c1ccccc1	-4.3	0.0	90.0*	0.6	784.5	0.4	2.6	96.5
SMILES	CaV13 FRET inh	aDG glyco act	GRK2 aptamer HTS	proCasp3 act	T cell modulator	procasp7 counter	GRK2 CP1	FAM quench CP1	others
O=C(COc1ccc(Cl)cc1Cl)Nc1cccc(-c2ccc(N3CCOCC3)nn2)c1	-4.5	0.0	nt	nt	nt	nt	-2.1	93.0
CCN(CC)CCOC(=O)C1(c2ccccc2)CCCC1	-7.8	0.0	69.0*	3.6	451.3	4.2	-0.2	98.9
CCOc1ccc(NC(=O)CN(C)C(=O)c2ccc(COc3ccccc3)cc2)cc1OCC	-3.3	0.2	33.0	1.3	440.2	-8.1	-3.2	95.1
COc1ccc(CNC(=O)C2CC(C)=C(C)CC2C(=O)O)cc1OC (stereo not drawn)	-18.3	0.1	0.0	4.7	203.2	6.4	nt	nt	GRK2 CP2=6.4;FAM quench CP2=98.0
O=C(O)CSc1nc2sc3c(c2c(=O)n1-c1ccccc1)CCC3	-6.3	0.1	3.0	-3.5	320.0	-3.0	nt	nt	GRK2 CP2=-22.3;FAM quench CP2=104.0
Cc1cc(Cl)ccc1OCCCC(=O)N1CCN(C(=O)c2ccco2)CC1	-5.4	1.2	78.0*	-0.5	270.6	8.7	-1.1	99.8
COc1ccc(C2=NO[C@@H]3C(=O)N(c4ccc5c(c4)OCCO5)C(=O)[C@H]23)cc1OC	nt	-0.3	0.0	3.0	559.3	6.8	nt	nt	GRK2 CP2=17.7;FAM quench CP2=104.0
CCc1ccc(NC(=O)CSc2nc3ccccc3nc2N2CCCCC2)cc1	-5.4	-0.4	69.0*	9.6	476.2	5.7	-2.1	91.9
CC(Nc1cccc(C(=O)NC2CC2)c1)c1nnc(-c2ccccc2)o1 (stereo not drawn)	-6.2	0.0	4.0	2.6	224.6	-4.0	0.2	97.0
O=C(N[C@H](C(=O)N1CCC[C@H]1C(=O)NCc1ccccc1)C1CCCCC1)c1ccc(Cl)c(Cl)c1	-9.8	nt	nt	nt	nt	nt	nt	nt
COc1cccc(S(=O)(=O)NCc2ccc(C(=O)Nc3ccc(Cl)cc3)cc2)c1	-2.3	0.4	0.0	3.8	233.9	4.6	nt	nt
CCCCNc1cccc2c1S(=O)(=O)N[C@H](CC(C)C)CO2	-8.4	nt	nt	nt	nt	nt	nt	nt
